# Results published in ChEMBL document CHEMBL5108089, “Structure-based discovery of potent inhibitors of Axl: design, synthesis, and biological evaluation” (RSC Med Chem, 2022).
# Active and inactive are the calls of the source. The rule behind the calls is not given here.
# How the values were obtained:
# [1] = Metabolic stability in human liver microsomes assessed as half-life preincubated for 10 mins followed by NADPH addition and measured upto 60 mins by LC-MS/MS analysis; format: ADME, Microsome; details: time < 70 min
# [2] = Metabolic stability in human liver microsomes assessed as intrinsic clearance preincubated for 10 mins followed by NADPH addition and measured upto 60 mins by LC-MS/MS analysis; format: ADME, Microsome; details: time < 70 min, read-out: CLH
# [3] = Intrinsic clearance in human; format: ADME
# [4] = Intrinsic clearance in rat; format: ADME
# [5] = Oral bioavailability in Sprague-Dawley rat at 5 mg/kg measured upto 24 hrs by LC-MS/MS analysis; format: ADME, organism-based; details: in vivo
# [6] = AUC (0 to last) in Sprague-Dawley rat at 1 mg/kg, iv measured upto 24 hrs by LC-MS/MS analysis; format: ADME, organism-based; set-up: dose 1 mg/kg, time < 24 hrs, route iv; details: in vivo
# [7] = Cmax in Sprague-Dawley rat at 1 mg/kg, iv measured upto 24 hrs by LC-MS/MS analysis; format: ADME, organism-based; set-up: time < 24 hrs, dose 1 mg/kg, route iv; details: in vivo
# [8] = Clearance in Sprague-Dawley rat at 1 mg/kg, iv measured upto 24 hrs by LC-MS/MS analysis; format: ADME, organism-based; details: in vivo
# HCC827 = assay: Antiproliferative activity against human HCC827 cells assessed as inhibition of cell growth incubated for 72 hrs by CCK-8 assay; format: functional
# [9] = Antiproliferative activity against human NCI-H1954 cells assessed as inhibition of cell growth incubated for 72 hrs by CCK-8 assay; format: functional
# MSTO-211H = assay: Antiproliferative activity against human MSTO-211H cells assessed as inhibition of cell growth incubated for 72 hrs by CCK-8 assay; format: functional
# Calu-3 = assay: Antiproliferative activity against human Calu-3 cells assessed as inhibition of cell growth incubated for 72 hrs by CCK-8 assay; format: functional
# Method in brief: (§1)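 Plated at 10000 cells/well. Dose series topped at 10 uM for test compound and at 1 uM for the staurosporine reference. Read-outs were CC50 and maximum % inhibition.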
# Hep 3B2 = assay: Antiproliferative activity against human Hep 3B2.1-7 cells assessed as inhibition of cell growth incubated for 72 hrs by CCK-8 assay; format: functional; details: Hep3B
# NCI-H2052 = assay: Antiproliferative activity against human NCI-H2052 cells assessed as inhibition of cell growth incubated for 72 hrs by CCK-8 assay; format: functional
# MCF7 = assay: Antiproliferative activity against human MCF7 cells assessed as inhibition of cell growth incubated for 72 hrs by CCK-8 assay; format: functional
# EVSA-T = assay: Antiproliferative activity against human EVSA-T cells assessed as inhibition of cell growth incubated for 72 hrs by CCK-8 assay; format: functional
# 143B = assay: Antiproliferative activity against human 143B cells assessed as inhibition of cell growth incubated for 72 hrs by CCK-8 assay; format: functional
# HT-29 = assay: Antiproliferative activity against human HT-29 cells assessed as inhibition of cell growth incubated for 72 hrs by CCK-8 assay; format: functional
# SW-620 = assay: Antiproliferative activity against human SW620 cells assessed as inhibition of cell growth incubated for 72 hrs by CCK-8 assay; format: functional
# KYSE-510 = assay: Antiproliferative activity against human KYSE-510 cells assessed as inhibition of cell growth incubated for 72 hrs by CCK-8 assay; format: functional
# [10] = Antiproliferative activity against human T.Tn cells assessed as inhibition of cell growth incubated for 72 hrs by CCK-8 assay; format: functional
# ASPC1 = assay: Antiproliferative activity against human ASPC1 cells assessed as inhibition of cell growth incubated for 72 hrs by CCK-8 assay; format: functional
# Method in brief: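 5000 cells/well. Test compound was titrated from 10 uM and staurosporine control from 1 uM. Values are CC50 and maximum % inhibition.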
# BXPC-3 = assay: Antiproliferative activity against human BXPC-3 cells assessed as inhibition of cell growth incubated for 72 hrs by CCK-8 assay; format: functional
# MGC-803 = assay: Antiproliferative activity against human MGC-803 cells assessed as inhibition of cell growth incubated for 72 hrs by CCK-8 assay; format: functional
# SNU-5 = assay: Antiproliferative activity against human SNU-5 cells assessed as inhibition of cell growth incubated for 72 hrs by CCK-8 assay; format: functional; method in brief: as §1
# FaDu = assay: Antiproliferative activity against human FaDu cells assessed as inhibition of cell growth incubated for 72 hrs by CCK-8 assay; format: functional
# HeLa = assay: Antiproliferative activity against human HeLa cells assessed as inhibition of cell growth incubated for 72 hrs by CCK-8 assay; format: functional
# PC-3 = assay: Antiproliferative activity against human PC-3 cells assessed as inhibition of cell growth incubated for 72 hrs by CCK-8 assay; format: functional
# CAKI-1 = assay: Antiproliferative activity against human CAKI-1 cells assessed as inhibition of cell growth incubated for 72 hrs by CCK-8 assay; format: functional
# NAMALVA = assay: Antiproliferative activity against human NAMALVA cells assessed as inhibition of cell growth incubated for 72 hrs by CCK-8 assay; format: functional; method in brief: as §1
# Raji = assay: Antiproliferative activity against human Raji cells assessed as inhibition of cell growth incubated for 72 hrs by CCK-8 assay; format: functional
# Method in brief: (§2)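 8000 cells/well. Test compound was serially diluted from a 10 uM top concentration and staurosporine from 1 uM. CC50 and maximum % inhibition are reported.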
# SUD4 = assay: Antiproliferative activity against human SU-DHL-4 cells assessed as inhibition of cell growth incubated for 72 hrs by CCK-8 assay; format: functional; method in brief: as §2
# OVCAR-3 = assay: Antiproliferative activity against human OVCAR-3 cells assessed as inhibition of cell growth incubated for 72 hrs by CCK-8 assay; format: functional
# T-24 = assay: Antiproliferative activity against human T24 cells assessed as inhibition of cell growth incubated for 72 hrs by CCK-8 assay; format: functional
# MOLM-13 = assay: Antiproliferative activity against human MOLM-13 cells assessed as inhibition of cell growth incubated for 72 hrs by CCK-8 assay; format: functional
# HEL 92.1.7 = assay: Antiproliferative activity against human HEL 92.1.7 cells assessed as inhibition of cell growth incubated for 72 hrs by CCK-8 assay; format: functional; method in brief: as §2
# RS4-11 = assay: Antiproliferative activity against human RS4-11 cells assessed as inhibition of cell growth incubated for 72 hrs by CCK-8 assay; format: functional; method in brief: as §2
# KU812 cell line = assay: Antiproliferative activity against human KU812 cells assessed as inhibition of cell growth incubated for 72 hrs by CCK-8 assay; format: functional; method in brief: as §1
# [11] = biological target: Tyrosine-protein kinase receptor UFO (Homo sapiens) (UniProt P30530); assay: Inhibition of Axl (unknown origin) a 1 uM relative to control
# Chain of Tyrosine-protein kinase receptor UFO (Homo sapiens) (P30530 whole entry): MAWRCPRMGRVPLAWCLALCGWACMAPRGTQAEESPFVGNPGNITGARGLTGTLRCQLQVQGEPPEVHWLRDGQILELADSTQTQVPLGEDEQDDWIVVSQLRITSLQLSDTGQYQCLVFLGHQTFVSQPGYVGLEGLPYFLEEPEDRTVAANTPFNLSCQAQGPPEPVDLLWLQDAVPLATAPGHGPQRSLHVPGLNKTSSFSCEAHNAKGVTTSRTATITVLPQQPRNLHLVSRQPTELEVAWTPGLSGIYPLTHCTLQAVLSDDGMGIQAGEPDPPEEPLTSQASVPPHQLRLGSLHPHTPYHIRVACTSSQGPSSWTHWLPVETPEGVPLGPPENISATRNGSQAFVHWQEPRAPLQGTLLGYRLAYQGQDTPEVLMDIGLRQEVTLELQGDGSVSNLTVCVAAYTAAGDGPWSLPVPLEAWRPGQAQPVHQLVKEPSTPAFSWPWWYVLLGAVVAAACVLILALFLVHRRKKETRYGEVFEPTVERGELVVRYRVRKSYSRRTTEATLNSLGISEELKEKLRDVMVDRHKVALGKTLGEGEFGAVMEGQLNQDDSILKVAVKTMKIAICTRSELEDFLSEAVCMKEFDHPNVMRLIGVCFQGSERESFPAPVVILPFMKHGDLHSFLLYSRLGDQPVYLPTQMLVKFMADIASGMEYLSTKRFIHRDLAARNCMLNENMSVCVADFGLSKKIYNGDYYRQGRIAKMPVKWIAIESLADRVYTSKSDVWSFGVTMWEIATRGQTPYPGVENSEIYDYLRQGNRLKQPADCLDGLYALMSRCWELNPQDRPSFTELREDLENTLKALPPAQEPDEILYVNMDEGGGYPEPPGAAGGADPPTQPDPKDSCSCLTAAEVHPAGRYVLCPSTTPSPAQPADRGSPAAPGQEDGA
# Method in brief: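 Ran 40 min at room temperature, stopped with 0.5% phosphoric acid, then filter-bound, washed and scintillation-counted. Inhibition was calculated as 100 − activity (%), given as mean ±SD.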
# [12] = biological target: Tyrosine-protein kinase Mer (Homo sapiens) (UniProt Q12866); assay: Inhibition of Mer (unknown origin) at 1 uM
# Chain of Tyrosine-protein kinase Mer (Homo sapiens) (Q12866 whole entry): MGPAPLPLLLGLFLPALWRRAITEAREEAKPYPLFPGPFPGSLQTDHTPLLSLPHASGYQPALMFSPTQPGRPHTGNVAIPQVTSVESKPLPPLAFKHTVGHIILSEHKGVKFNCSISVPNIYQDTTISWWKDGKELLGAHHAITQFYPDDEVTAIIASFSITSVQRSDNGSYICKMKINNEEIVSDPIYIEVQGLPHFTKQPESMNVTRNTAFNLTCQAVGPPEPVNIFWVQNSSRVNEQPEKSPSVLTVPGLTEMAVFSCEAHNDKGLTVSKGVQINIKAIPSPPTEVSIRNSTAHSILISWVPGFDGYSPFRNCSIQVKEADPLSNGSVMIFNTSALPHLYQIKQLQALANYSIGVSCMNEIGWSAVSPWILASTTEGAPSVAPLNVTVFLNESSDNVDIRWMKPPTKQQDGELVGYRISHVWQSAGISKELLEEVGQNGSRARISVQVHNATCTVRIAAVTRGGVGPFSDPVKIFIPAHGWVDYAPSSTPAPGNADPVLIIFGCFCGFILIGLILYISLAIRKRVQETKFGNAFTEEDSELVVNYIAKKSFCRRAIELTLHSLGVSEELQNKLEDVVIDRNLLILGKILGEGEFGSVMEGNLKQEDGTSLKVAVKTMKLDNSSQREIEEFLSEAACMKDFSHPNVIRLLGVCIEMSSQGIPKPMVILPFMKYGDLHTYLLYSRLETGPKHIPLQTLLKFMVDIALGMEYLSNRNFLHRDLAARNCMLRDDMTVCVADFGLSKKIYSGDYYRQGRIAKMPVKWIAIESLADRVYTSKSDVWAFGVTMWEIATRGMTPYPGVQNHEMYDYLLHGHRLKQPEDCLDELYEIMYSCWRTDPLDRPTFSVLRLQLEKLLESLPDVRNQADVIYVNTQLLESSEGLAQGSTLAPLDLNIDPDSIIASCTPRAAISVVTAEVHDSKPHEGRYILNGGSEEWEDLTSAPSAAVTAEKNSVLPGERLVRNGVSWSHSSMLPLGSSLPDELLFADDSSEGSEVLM
# [13] = biological target: Vascular endothelial growth factor receptor 2 (Homo sapiens) (UniProt P35968); assay: Inhibition of KDR (unknown origin) at 1 uM relative to control
# Chain of Vascular endothelial growth factor receptor 2 (Homo sapiens) (P35968 whole entry): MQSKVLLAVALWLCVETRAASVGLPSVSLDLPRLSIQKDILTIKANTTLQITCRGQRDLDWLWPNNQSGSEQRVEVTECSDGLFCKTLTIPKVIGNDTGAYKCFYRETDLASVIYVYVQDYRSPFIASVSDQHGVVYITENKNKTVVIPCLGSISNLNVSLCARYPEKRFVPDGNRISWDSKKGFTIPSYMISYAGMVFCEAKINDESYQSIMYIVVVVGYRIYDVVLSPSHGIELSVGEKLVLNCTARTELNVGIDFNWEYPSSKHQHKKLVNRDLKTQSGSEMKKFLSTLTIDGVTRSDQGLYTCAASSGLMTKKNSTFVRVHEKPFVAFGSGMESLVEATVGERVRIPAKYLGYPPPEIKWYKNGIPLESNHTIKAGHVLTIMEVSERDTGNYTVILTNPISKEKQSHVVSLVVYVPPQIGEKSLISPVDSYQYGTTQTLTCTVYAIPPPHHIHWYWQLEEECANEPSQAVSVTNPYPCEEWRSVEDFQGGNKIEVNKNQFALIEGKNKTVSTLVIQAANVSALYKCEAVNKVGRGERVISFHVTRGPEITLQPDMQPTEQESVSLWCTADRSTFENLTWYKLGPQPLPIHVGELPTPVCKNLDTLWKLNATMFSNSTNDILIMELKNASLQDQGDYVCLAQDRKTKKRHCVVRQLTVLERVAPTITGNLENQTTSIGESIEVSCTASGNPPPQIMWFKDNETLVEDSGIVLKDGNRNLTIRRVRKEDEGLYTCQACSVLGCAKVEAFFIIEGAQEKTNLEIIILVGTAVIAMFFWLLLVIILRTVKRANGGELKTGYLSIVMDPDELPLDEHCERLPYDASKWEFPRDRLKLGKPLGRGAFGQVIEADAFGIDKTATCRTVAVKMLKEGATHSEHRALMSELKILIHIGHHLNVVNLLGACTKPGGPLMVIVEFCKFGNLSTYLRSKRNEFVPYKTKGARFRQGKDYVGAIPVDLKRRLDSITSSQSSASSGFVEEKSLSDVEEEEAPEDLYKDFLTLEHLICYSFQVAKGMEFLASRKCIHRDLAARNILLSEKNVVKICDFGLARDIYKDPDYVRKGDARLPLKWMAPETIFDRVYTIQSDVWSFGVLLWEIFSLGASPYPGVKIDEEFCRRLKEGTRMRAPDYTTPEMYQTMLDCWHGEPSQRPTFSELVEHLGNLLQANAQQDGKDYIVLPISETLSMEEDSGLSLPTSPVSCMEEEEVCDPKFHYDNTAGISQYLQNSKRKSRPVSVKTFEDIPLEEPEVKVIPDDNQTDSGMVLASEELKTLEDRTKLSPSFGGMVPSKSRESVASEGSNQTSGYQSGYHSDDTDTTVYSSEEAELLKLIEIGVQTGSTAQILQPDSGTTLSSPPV
# [14] = biological target: Proto-oncogene tyrosine-protein kinase receptor Ret (Homo sapiens) (UniProt P07949); assay: Inhibition of Ret (unknown origin) at 1 uM relative to control
# Chain of Proto-oncogene tyrosine-protein kinase receptor Ret (Homo sapiens) (P07949 whole entry): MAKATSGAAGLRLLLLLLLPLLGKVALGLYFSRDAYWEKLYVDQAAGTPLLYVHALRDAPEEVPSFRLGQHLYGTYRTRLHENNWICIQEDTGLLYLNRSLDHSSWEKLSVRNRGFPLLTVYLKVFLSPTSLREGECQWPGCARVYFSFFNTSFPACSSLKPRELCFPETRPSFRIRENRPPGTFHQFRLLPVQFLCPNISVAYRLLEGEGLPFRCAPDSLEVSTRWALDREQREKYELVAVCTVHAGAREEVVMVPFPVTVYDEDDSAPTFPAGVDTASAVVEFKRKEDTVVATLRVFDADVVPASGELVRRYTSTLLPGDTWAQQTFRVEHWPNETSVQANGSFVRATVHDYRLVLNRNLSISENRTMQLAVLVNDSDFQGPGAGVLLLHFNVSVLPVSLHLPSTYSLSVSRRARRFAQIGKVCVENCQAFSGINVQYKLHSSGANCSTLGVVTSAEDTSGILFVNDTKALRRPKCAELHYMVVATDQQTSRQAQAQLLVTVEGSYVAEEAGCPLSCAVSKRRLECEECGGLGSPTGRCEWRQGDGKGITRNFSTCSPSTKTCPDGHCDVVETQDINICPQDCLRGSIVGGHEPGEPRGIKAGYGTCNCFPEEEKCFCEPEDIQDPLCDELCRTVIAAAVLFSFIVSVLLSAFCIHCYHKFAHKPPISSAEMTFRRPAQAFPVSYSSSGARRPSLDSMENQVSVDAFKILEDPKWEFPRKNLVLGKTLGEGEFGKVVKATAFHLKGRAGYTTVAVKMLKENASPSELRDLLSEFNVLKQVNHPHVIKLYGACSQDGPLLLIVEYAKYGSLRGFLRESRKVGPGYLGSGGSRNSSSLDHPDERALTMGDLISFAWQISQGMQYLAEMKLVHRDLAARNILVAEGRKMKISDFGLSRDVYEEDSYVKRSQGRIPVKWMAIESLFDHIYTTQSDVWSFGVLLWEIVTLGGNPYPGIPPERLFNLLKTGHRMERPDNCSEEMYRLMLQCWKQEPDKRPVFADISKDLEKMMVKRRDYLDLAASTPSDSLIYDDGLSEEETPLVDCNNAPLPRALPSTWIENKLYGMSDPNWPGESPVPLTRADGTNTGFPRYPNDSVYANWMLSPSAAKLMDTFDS
smiles,measurement,setting,value
CC(C)n1cnc(-c2ccccc2Nc2nc(Nc3ccc(N(C)C4CCN(C)CC4)cc3)ncc2Cl)n1,half-life,[1],1.01 h
same,CLint scaled,[2],28.7 mL/min/kg
same,CLint scaled,[3],12 mL/min/kg
same,CLint scaled,[4],33.9 mL/min/kg
same,bioavailability,[5],56.1%
same,AUClast,[6],422 ng·h/mL
same,Cmax,[7],56.3 ng/mL
same,clearance,[8],36.7 mL/min/kg
same,CC50,HCC827,2050 nM
same,CC50,[9],1210 nM
same,CC50,MSTO-211H,451 nM
same,CC50,Calu-3,107 nM
same,CC50,Hep 3B2,81.2 nM
same,CC50,NCI-H2052,1180 nM
same,CC50,MCF7,5190 nM
same,CC50,EVSA-T,1150 nM
same,CC50,143B,1340 nM
same,CC50,HT-29,504 nM
same,CC50,SW-620,349 nM
same,CC50,KYSE-510,117 nM
same,CC50,[10],119 nM
same,CC50,ASPC1,755 nM
same,CC50,BXPC-3,382 nM
same,CC50,MGC-803,103 nM
same,CC50,SNU-5,356 nM
same,CC50,FaDu,79.8 nM
same,CC50,HeLa,199 nM
same,CC50,PC-3,5590 nM
same,CC50,CAKI-1,493 nM
same,CC50,NAMALVA,494 nM
same,CC50,Raji,4560 nM
same,CC50,SUD4,35.9 nM
same,CC50,OVCAR-3,224 nM
same,CC50,T-24,933 nM
same,CC50,MOLM-13,206 nM
same,CC50,HEL 92.1.7,457 nM
same,CC50,RS4-11,138 nM
same,CC50,KU812 cell line,233 nM
same,inhibition,[11],90%
same,inhibition,[12],Active
same,inhibition,[13],70%
same,inhibition,[14],70%
